The results in this text go back to ChEMBL document CHEMBL1133472, “Synthesis and evaluation of N,N-dialkyl enkephalin-based affinity labels for delta opioid receptors” (J Med Chem, 2000).

Square brackets hold non-standard residues; d marks the D form. Peptide text beside a SMILES is read from it. * marks the point of attachment. ξ: configuration not given here. Tyr(Nα,Nα-Bn2) = O=C([C@H](Cc1ccc(O)cc1)N(Cc1ccccc1)Cc1ccccc1)*; Tyr(Nα,Nα-allyl2) = C=CCN(CC=C)[C@@H](Cc1ccc(O)cc1)C(=O)*; X1 = O=C(C(Cc1ccc(O)cc1)N(Cc1ccccc1)Cc1ccccc1)*; Phe(4-NH2) = Nc1ccc(C[C@H](N)C(=O)O)cc1; Aib = CC(C)(N)C(=O)O; BrAc = O=C(CBr)*; ξA = CC(N)C(=O)O

The target in experiment [1] is Delta-type opioid receptor (Mus musculus, UniProt P32300). Description: Binding affinity was measured in cloned Opioid receptor delta 1 expressed in CHO cells using [3H]- DPDPE as radioligand. Format: cell-based. The method in brief: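 Mouse δ receptor stably expressed in CHO cells; washed membranes (100 µg protein) incubated 90 min at 22 °C in 50 mM Tris pH 7.4 with 3 mM Mg2+ and peptidase inhibitors (bestatin, captopril, L-leucyl-L-leucine). [3H]DPDPE at 0.5-0.8 nM; nonspecific binding with 10 µM DPDPE. Filtration on PEI-soaked GF/B, scintillation counting.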

The target of another experiment is Mu-type opioid receptor (Rattus norvegicus, UniProt P33535). The experiment in a line: Binding affinity was measured in cloned Opioid receptor mu 1 expressed in CHO cells using [3H]- DAMGO as radioligand. Format: cell-based. The method in brief:
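Rat µ receptor stably expressed in CHO cells; membranes (100 µg protein) incubated 90 min at 22 °C in 50 mM Tris pH 7.4 with 3 mM Mg2+ and bestatin, captopril, L-leucyl-L-leucine. [3H]DAMGO at 0.5-0.8 nM; nonspecific binding with 10 µM DAMGO. Filtration on PEI-presoaked GF/B filters, scintillation counting.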

Experiment [2] relates to mu (Rattus norvegicus) & delta (Mus musculus) opioid receptors. The experiment in a line: Ratio of IC50 against mu opioid receptor to that of delta opioid receptor.

Chain of Mu-type opioid receptor (P33535 whole entry, looked up): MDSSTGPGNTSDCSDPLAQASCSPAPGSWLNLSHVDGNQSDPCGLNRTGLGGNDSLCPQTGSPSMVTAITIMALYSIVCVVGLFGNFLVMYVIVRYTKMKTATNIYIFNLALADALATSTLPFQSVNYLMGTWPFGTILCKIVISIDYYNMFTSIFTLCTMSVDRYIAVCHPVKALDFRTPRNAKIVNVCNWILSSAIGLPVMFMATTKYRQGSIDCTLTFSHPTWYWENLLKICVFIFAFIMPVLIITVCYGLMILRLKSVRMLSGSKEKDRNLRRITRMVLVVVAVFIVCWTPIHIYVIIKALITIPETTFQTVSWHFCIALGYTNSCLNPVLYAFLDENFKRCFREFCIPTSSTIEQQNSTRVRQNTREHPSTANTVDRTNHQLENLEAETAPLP
Chain of Delta-type opioid receptor (P32300 whole entry): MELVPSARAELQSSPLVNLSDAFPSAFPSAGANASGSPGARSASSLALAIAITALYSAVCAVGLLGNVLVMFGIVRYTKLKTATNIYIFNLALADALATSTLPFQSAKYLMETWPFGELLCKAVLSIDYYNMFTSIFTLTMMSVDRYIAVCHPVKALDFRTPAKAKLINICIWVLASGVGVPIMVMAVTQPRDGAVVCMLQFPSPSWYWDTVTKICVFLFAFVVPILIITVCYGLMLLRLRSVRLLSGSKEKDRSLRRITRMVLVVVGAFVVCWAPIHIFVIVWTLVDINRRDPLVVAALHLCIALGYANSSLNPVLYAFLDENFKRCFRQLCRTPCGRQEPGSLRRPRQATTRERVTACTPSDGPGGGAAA

With `CC(C)C[C@H](NC(=O)[C@H](Cc1ccc(N=C=S)cc1)NC(=O)CNC(=O)CNC(=O)[C@H](Cc1ccc(O)cc1)N(Cc1ccccc1)Cc1ccccc1)C(=O)O`, the IC50 is 0.0349 µM in experiment [1] and 1.9 µM at Mu-type opioid receptor. In addition, the Ratio in experiment [2] worked out at 54.
Turning to `CC(C)C[C@H](NC(=O)[C@H](Cc1ccc(NCCl)cc1)NC(=O)CNC(=O)CNC(=O)[C@H](Cc1ccc(O)cc1)N(Cc1ccccc1)Cc1ccccc1)C(=O)O`, the IC50 was found to be 0.145 µM in experiment [1] and 19 µM on Mu-type opioid receptor. In experiment [2], the Ratio was found to be 131.
For the compound `C=CCN(CC=C)[C@@H](Cc1ccc(O)cc1)C(=O)NC(C)(C)C(=O)NC(C)(C)C(=O)N[C@@H](Cc1ccccc1)C(=O)N[C@@H](CC(C)C)C(=O)O` (HELM PEPTIDE1{[C=CCN(CC=C)[C@@H](Cc1ccc(O)cc1)C(=O)[*:2]].[Aib].[Aib].F.L}$$$$V2.0), the IC50 was 0.703 µM in experiment [1] and 18.9 µM at Mu-type opioid receptor. In experiment [2], the Ratio came to 27.
For `CC(C)C[C@H](NC(=O)[C@H](Cc1ccccc1)NC(=O)CNC(=O)CNC(=O)[C@H](Cc1ccc(O)cc1)N(Cc1ccccc1)Cc1ccccc1)C(=O)O` (HELM PEPTIDE1{[O=C([C@H](Cc1ccc(O)cc1)N(Cc1ccccc1)Cc1ccccc1)[*:2]].G.G.F.L}$$$$V2.0), in that order: 0.0782 µM, 1.6 µM and 20.
For the compound `CC(C)C[C@H](NC(=O)[C@H](Cc1ccc(NC(=O)CBr)cc1)NC(=O)CNC(=O)CNC(=O)C(Cc1ccc(O)cc1)N(Cc1ccccc1)Cc1ccccc1)C(=O)O` (stereo partly drawn) (X1-GG[Phe(4-NH2)](BrAc)L-OH), the Ratio in experiment [2] was determined as 61.
For `CC(C)C[C@H](NC(=O)[C@H](Cc1ccc(NC(=O)CBr)cc1)NC(=O)CNC(=O)CNC(=O)[C@H](Cc1ccc(O)cc1)N(Cc1ccccc1)Cc1ccccc1)C(=O)O` ({Tyr(Nα,Nα-Bn2)}-GG[Phe(4-NH2)](BrAc)L-OH), the IC50 in experiment [1] turned out to be 0.149 µM; on Mu-type opioid receptor, 9.1 µM.
Take `C=CCN(CC=C)[C@@H](Cc1ccc(O)cc1)C(=O)NC(C)(C)C(=O)NC(C)C(=O)N[C@@H](Cc1ccc(N)cc1)C(=O)N[C@@H](CC(C)C)C(=O)O` (stereo partly drawn) ({Tyr(Nα,Nα-allyl2)}-[Aib][ξA][Phe(4-NH2)]L-OH): the results for the IC50 (in experiment [1]; at Mu-type opioid receptor) were 1.39 µM and 87.7 µM, respectively. Also, the Ratio in experiment [2] is 63.
As to `C=CCN(CC=C)[C@@H](Cc1ccc(O)cc1)C(=O)NC(C)C(=O)NC(C)C(=O)N[C@@H](Cc1ccc(NC(=O)CBr)cc1)C(=O)N[C@@H](CC(C)C)C(=O)O` (stereo partly drawn) ({Tyr(Nα,Nα-allyl2)}-[ξA][ξA][Phe(4-NH2)](BrAc)L-OH), the IC50 in experiment [1] is 0.392 µM; on Mu-type opioid receptor it was above 10 µM.
